Test results: ChEMBL document CHEMBL3600304, “Gageopeptins A and B, new inhibitors of zoospore motility of the phytopathogen Phytophthora capsici from a marine-derived bacterium Bacillus sp. 109GGC020” (Bioorg Med Chem Lett, 2015)
In brackets after ≈: the same amount, converted by molar mass. Activity calls are given as the source filed them. No cut-off for these calls is given here. Where a SMILES comes first, the peptide text is derived from it.

Experiments:
Phytophthora capsici [1] = test: Inhibition of Phytophthora capsici zoospore motility at 5 ug/ml by homogeneous solution method; format: functional, organism-based; conditions: TDE = time-dependent effect
Phytophthora capsici [2] = test: Inhibition of Phytophthora capsici zoospore motility after 15 to 60 mins by homogeneous solution method; format: functional, organism-based
Phytophthora capsici [3] = test: Inhibition of Phytophthora capsici zoospore motility at 1 ug/ml after 15 to 60 mins by homogeneous solution method; format: functional, organism-based
Phytophthora capsici [4] = test: Induction of Phytophthora capsici zoospore lytic activity at 1 ug/ml after 5 to 60 mins by homogeneous solution method; format: functional, organism-based
Phytophthora capsici [5] = test: Induction of Phytophthora capsici zoospore lytic activity at 10 ug/ml after 60 mins by homogeneous solution method; format: functional, organism-based
Phytophthora capsici [6] = test: Induction of Phytophthora capsici zoospore lytic activity at 50 ug/ml after 30 mins by homogeneous solution method; format: functional, organism-based
Rhizoctonia solani = test: Antifungal activity against Rhizoctonia solani by broth dilution assay; format: functional
Summary of the method: (§1)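 Broth dilution assay for the minimum growth-inhibitory concentration against Gram-positive and Gram-negative bacteria and fungi. Each organism was cultured under its own growth conditions.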

Colletotrichum acutatum = test: Antifungal activity against Colletotrichum acutatum by broth dilution assay; format: functional; summary of the method: as §1
Botrytis cinerea = test: Antifungal activity against Botrytis cinerea by broth dilution assay; format: functional; summary of the method: as §1
Staphylococcus aureus = test: Antibacterial activity against Staphylococcus aureus by broth dilution assay; format: functional; summary of the method: as §1
Bacillus subtilis = test: Antibacterial activity against Bacillus subtilis by broth dilution assay; format: functional; summary of the method: as §1
Salmonella typhi = test: Antibacterial activity against Salmonella typhi by broth dilution assay; format: functional, Salmonella enterica subsp. enterica serovar Typhi; conditions: Salmonella enterica
Summary of the method: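 Broth dilution test giving the minimum concentration that inhibits growth, run against Gram-positive and Gram-negative bacteria. Growth conditions were kept specific to each organism during culture.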

Pseudomonas aeruginosa = test: Antibacterial activity against Pseudomonas aeruginosa by broth dilution assay; format: functional; summary of the method: as §1
Phytophthora capsici [7] = test: Inhibition of Phytophthora capsici zoospore motility at 500 ug/ml after 15 to 60 mins by homogeneous solution method; format: functional, organism-based
Phytophthora capsici [8] = test: Induction of Phytophthora capsici zoospore lytic activity at 500 ug/ml after 5 to 60 mins by homogeneous solution method; format: functional, organism-based

Structure (SMILES)	inhibition (Phytophthora capsici [1])	IC50 (Phytophthora capsici [2]) [µg/mL]	inhibition (Phytophthora capsici [2])	inhibition (Phytophthora capsici [3])	Activity (Phytophthora capsici [4])	Activity (Phytophthora capsici [5])	Activity (Phytophthora capsici [6])	MIC (Rhizoctonia solani) [µg/mL]	MIC (Colletotrichum acutatum) [µg/mL]	MIC (Botrytis cinerea) [µg/mL]	MIC (Staphylococcus aureus) [µg/mL]	MIC (Bacillus subtilis) [µg/mL]	MIC (Salmonella typhi) [µg/mL]	MIC (Pseudomonas aeruginosa) [µg/mL]	inhibition (Phytophthora capsici [7])	Activity (Phytophthora capsici [8])
CCC(C)CC(C)CCCCCCCC[C@@H]1CC(=O)N[C@@H](CCC(=O)O)C(=O)N[C@@H](C(C)C)C(=O)N[C@@H](CC(C)C)C(=O)N[C@@H](C)C(=O)N[C@@H](CC(=O)O)C(=O)N[C@@H](CC(C)C)C(=O)N[C@@H](CC(C)C)C(=O)O1 (stereo partly drawn) (HELM PEPTIDE1{E.V.L.A.D.L.L}|CHEM1{[CCC(C)CC(C)CCCCCCCC[C@H](CC(=O)[*:1])O[*:2]]}$PEPTIDE1,CHEM1,1:R1-1:R1|PEPTIDE1,CHEM1,7:R2-1:R2$$$V2.0)	tde	1 (≈ 0.965 µM)	Dose-dependent effect	Active	Active	Active	Active	4 (≈ 3.86 µM)	8 (≈ 7.72 µM)	4 (≈ 3.86 µM)	16 (≈ 15.4 µM)	16 (≈ 15.4 µM)	16 (≈ 15.4 µM)	16 (≈ 15.4 µM)	–	–
CCC(C)CCCCCCCCCC[C@@H]1CC(=O)N[C@@H](CCC(=O)O)C(=O)N[C@@H](C(C)C)C(=O)N[C@@H](CC(C)C)C(=O)N[C@@H](C)C(=O)N[C@@H](CC(=O)O)C(=O)N[C@@H](CC(C)C)C(=O)N[C@@H](CC(C)C)C(=O)O1 (stereo partly drawn) (HELM PEPTIDE1{E.V.L.A.D.L.L}|CHEM1{[CCC(C)CCCCCCCCCC[C@H](CC(=O)[*:1])O[*:2]]}$PEPTIDE1,CHEM1,1:R1-1:R1|PEPTIDE1,CHEM1,7:R2-1:R2$$$V2.0)	tde	400 (≈ 391 µM)	Dose-dependent effect	–	–	–	–	8 (≈ 7.83 µM)	8 (≈ 7.83 µM)	8 (≈ 7.83 µM)	16 (≈ 15.7 µM)	32 (≈ 31.3 µM)	32 (≈ 31.3 µM)	16 (≈ 15.7 µM)	Active	inactive
C[C@@H]1[C@H](O)[C@@H](C)/C=C/C=C/C=C/C=C/C=C/C=C/C=C/[C@H](O[C@@H]2O[C@H](C)[C@@H](O)[C@H](N)[C@@H]2O)C[C@@H]2O[C@](O)(C[C@@H](O)C[C@@H](O)[C@H](O)CC[C@@H](O)C[C@@H](O)CC(=O)O[C@H]1C)C[C@H](O)[C@H]2C(=O)O [AMPHOTERICIN B]	–	–	–	–	–	–	–	1 (≈ 1.08 µM)	1 (≈ 1.08 µM)	1 (≈ 1.08 µM)	–	–	–	–	–	–
CC[C@H]1OC(=O)[C@H](C)[C@@H](O[C@H]2C[C@@](C)(OC)[C@@H](O)[C@H](C)O2)[C@H](C)[C@@H](O[C@@H]2O[C@H](C)C[C@H](N(C)C)[C@H]2O)[C@](C)(O)C[C@@H](C)CN(C)[C@H](C)[C@@H](O)[C@]1(C)O [AZITHROMYCIN]	–	–	–	–	–	–	–	–	–	–	2 (≈ 2.67 µM)	2 (≈ 2.67 µM)	2 (≈ 2.67 µM)	2 (≈ 2.67 µM)	–	–
